Our source for the inhibition, Activity and Drug metabolism values is ChEMBL document CHEMBL2169799, “Synthesis and characterization of a novel prostate cancer-targeted phosphatidylinositol-3-kinase inhibitor prodrug” (J Med Chem, 2012).

Data set [1] deals with C4-2. In words: Inhibition of PI3 kinase in human C4-2 cells assessed as complete reduction of p-Akt T308 level at 30 µM after 30 mins by Western blotting. The data set is classed as cell-based. (In western blotting, separated proteins are transferred to a membrane and probed.)
For data set [2], the system named is C4-2. In words: Inhibition of PI3 kinase in human C4-2 cells assessed as reduction of p-Akt T308 level after 30 mins by Western blotting. The data set is classed as cell-based.
Data set [3] deals with BT-549. In words: Inhibition of PI3 kinase in human BT549 cells assessed as reduction of p-Akt T308 level after 30 mins by Western blotting. The data set is classed as cell-based.
In data set [4] the test system is BT-549. Briefly: Inhibition of PI3 kinase in human BT549 cells assessed as complete reduction of p-Akt T308 level at 30 µM after 30 mins by Western blotting. Format: cell-based.
Data set [5] has as its system LNCaP C4-2. In words: Induction of apoptosis in human C4-2 cells expressing Luc-BAD assessed as increase in cleavage of PARP at 3 to 50 uM after 6 hrs by Western blotting. The data set is classed as functional, cell-based. Summed up: (§1)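 C4-2LucBAD cells seeded 4×10^5 per 6 cm dish, grown 48 h in RPMI 1640/10% FBS to ~80% confluence, then serum-free 18 h; treated 6 h (DMSO control). Caspase 3 fluorescence read every 15 min for 1 h, arbitrary units, means ± SEM, n=2; cleaved PARP (89 kDa) by Western blot of same samples.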

Data set [6] in a line: Prodrug activation in medium conditioned with human BT549 cells assessed as concentration of 4-(2-morpholino-4-oxo-4H-chromen-8-yl) benzyl-2-amino-4-methylpentanoate at 30 uM from 30 mins to 6 hrs by LC-ESI-MS analysis. Format: cell-based. Conditions: bt-549, 30 µM. Summed up: (§2)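 Serum-free C4-2 or BT-549 cultures given compound, PBS control; media sampled at 30 min, 3 and 6 h. Released drug quantified by C18 UHPLC (water/methanol, 0.1% formic acid gradient) with positive ESI high-resolution Orbitrap MS at mass 496.2569, against standard curve; means ± SEM, n=3.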

The subject of data set [7] is LNCaP C4-2. Briefly: Induction of apoptosis in human C4-2 cells expressing Luc-BAD assessed as increase in caspase activity at 3 to 50 uM after 6 hrs by Caspase 3 assay. The data set is classed as functional, cell-based. A digest of the protocol: as §1
Data set [8] concerns C4-2. In words: Inhibition of PI3 kinase in human C4-2 cells expressing Luc-BAD assessed as reduction of p-Akt T308 level after 3 hrs by Western blotting. Format: cell-based. A digest of the protocol:
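Serum-free C4-2LucBAD cells (18 h starvation, RPMI 1640 base) dosed over a concentration range for 3 h, PBS control; p-Akt T308 immunoblot of lysates.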

In data set [9] the test system is C4-2. Briefly: Inhibition of PI3 kinase in human C4-2 cells assessed as reduction of p-Akt T308 level after 3 hrs by Western blotting. Format: cell-based.
Data set [10] deals with BT-549. In words: Inhibition of PI3 kinase in human BT549 cells assessed as reduction of p-Akt T308 level after 3 hrs by Western blotting. Format: cell-based. Summed up: (§3)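 Cells at ~80% confluence (48 h after seeding 4×10^5 per 6 cm dish), kept serum-free (LNCaP in T-Medium with 2.5% FBS; U-87 MG in DMEM) and dosed over a concentration range for 3 h, PBS control; p-Akt T308 by Western blot, three independent experiments.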

The test system of data set [11] is BT-549. Briefly: Inhibition of PI3 kinase in human BT549 cells exposed to C4-2 cells conditioned medium pre-incubated with compound for 6 hrs assessed as reduction of p-Akt T308 level by Western blotting. Format: cell-based. Summed up: (§4)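 Compound incubated 6 h at 37 °C, 5% CO2 in serum-free medium on C4-2 or BT-549 cells; medium then transferred to BT-549 cells for 3 h, PBS control; p-Akt T308 by Western blot.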

Data set [12] in a line: Prodrug activation in medium conditioned with human C4-2 cells assessed as concentration of 4-(2-morpholino-4-oxo-4H-chromen-8-yl) benzyl-2-amino-4-methylpentanoate at 30 uM from 30 mins to 6 hrs by LC-ESI-MS analysis. The data set is classed as cell-based. Conditions: c4-2, 30 µM. Summed up:
as §2

The subject of data set [13] is BT-549. Briefly: Inhibition of PI3 kinase in human BT549 cells exposed to BT549 cells conditioned medium pre-incubated with compound for 6 hrs assessed as reduction of p-Akt T308 level by Western blotting. The data set is classed as cell-based. A digest of the protocol: as §4
In data set [14] the test system is BT-549. Briefly: Inhibition of PI3 kinase in human BT549 cells exposed to 10 uM compound pre-incubated with 0.5 to 10^4 ng/mL PSA for 6 hrs assessed as reduction of p-Akt T308 levels after 30 mins by Western blotting. The data set is classed as cell-based. Summed up:
(§5)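 Compound pre-incubated 6 h at 37 °C in 50 mM Tris-HCl, 0.1 M NaCl, pH 7.8 with purified active human semen PSA (0–104 ng/mL), then added to BT-549 cells for 30 min, DMSO control; p-Akt T308 Western blot, three independent experiments.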

The subject of data set [15] is BT-549. In words: Inhibition of PI3 kinase in human BT549 cells exposed to 10 uM compound pre-incubated in absence of PSA for 6 hrs assessed as reduction of p-Akt T308 levels after 30 mins by Western blotting. The data set is classed as cell-based. Summed up:
as §5

The subject of data set [16] is LNCaP. In words: Inhibition of PI3 kinase in human LNCaP cells assessed as reduction of p-Akt T308 level after 3 hrs by Western blotting. The data set is classed as cell-based. Summed up:
as §3

Data set [17] has as its system BT-549. In words: Inhibition of PI3 kinase in human BT549 cells assessed as reduction of p-Akt T308 level at 30 uM after 30 mins to 6 hrs by Western blotting. The data set is classed as cell-based. Summed up: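 Serum-free BT-549 cells (RPMI 1640, 10% FBS, insulin during growth) exposed from 30 min to 6 h, PBS control; p-Akt T308 Western blot of cleared lysates, representative of three independent experiments.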

For data set [18], the system named is U-87. In words: Inhibition of PI3 kinase in human U-87 cells assessed as reduction of p-Akt T308 level after 3 hrs by Western blotting. The data set is classed as cell-based. Summed up: as §3
For data set [19], the system named is C4-2. Briefly: Inhibition of PI3 kinase in human C4-2 cells assessed as reduction of p-Akt T308 level at 30 uM by Western blotting. Format: cell-based. Conditions: TDE = time-dependent effect.

Molecules are shown by their SMILES. Calls of active or inactive are those of the source. No cut-off for these calls is given here. *1 amine or outer side, *2 acyl side, *3 side chain or, on linkers, in order; H or OH if unused. Where a SMILES comes first, the peptide text is derived from it. The star is where a group is joined. X1 = O=c1cc(N2CCOCC2)oc2c(-c3ccc(CO*)cc3)cccc12; Morpholide = C1CN(*)CCO1; CO = O=C([*:1])[*:2]

As for `CC(C)C[C@H](N)C(=O)OCc1ccc(-c2cccc3c(=O)cc(N4CCOCC4)oc23)cc1`, the inhibition result in data set [1] and in [4] was “Active” throughout. In addition, the inhibition result in data set [2] and in [3] was “Dose-dependent effect” each time.

With `CC(C)C[C@H](NC(=O)[C@H](CCCCN)NC(=O)[C@H](CO)NC(=O)[C@H](CO)NC(=O)[C@H](Cc1cnc[nH]1)NC(=O)[C@H](CCC(=O)O)NC(=O)[C@H](CC(C)C)NC(=O)N1CCOCC1)C(=O)N[C@@H](CCC(N)=O)C(=O)N[C@@H](CC(C)C)C(=O)OCc1ccc(-c2cccc3c(=O)cc(N4CCOCC4)oc23)cc1` ({Morpholide-CO}-LEHSSKLQL-X1), the outcome in data set [5] and in [7] was Active. For the same compound, the Drug metabolism result is given as “Not Active” in data set [6] and “Active” in data set [12]. The inhibition result in [8] is “Dose-dependent effect”; in [9] it was “Dose-dependent effect”; in data set [16] it was “Dose-dependent effect”; in [19], “tde”. Further, the inhibition result in [10], in [13], in [15], in data set [17] and in data set [18] was “inactive” throughout. Moreover, the inhibition result in data set [11] and in data set [14] was “Active” each time.
